Converted amounts (≈) assume the structure as drawn.
Tests used:
Candida albicans [1] = experiment: Antifungal activity against Candida albicans CPCC400616 assessed as fungal growth inhibition by CLSI protocol based method; assay type: functional
Cryptococcus neoformans = experiment: Antifungal activity against Cryptococcus neoformans CGMCC2.3161 assessed as fungal growth inhibition by CLSI protocol based method; assay type: functional
Nakaseomyces glabratus = experiment: Antifungal activity against Candida glabrata assessed as fungal growth inhibition by CLSI protocol based method; assay type: functional
Candida tropicalis = experiment: Antifungal activity against Candida tropicalis CGMCC 2.3739 assessed as fungal growth inhibition by CLSI protocol based method; assay type: functional
MCF7 = experiment: Cytotoxicity against human MCF7 cells assessed as reduction in cell viability measured after 96 hrs by MTT assay; assay type: ADME, cell-based; settings: MCF7, 96 h
A549 = experiment: Cytotoxicity against human A549 cells assessed as reduction in cell viability measured after 96 hrs by MTT assay; assay type: ADME, cell-based; settings: A549, 96 h
Candida albicans [2] = experiment: Antifungal activity against Candida albicans ATCC SC5314 assessed as fungal growth inhibition by CLSI protocol based method; assay type: functional
Candida albicans [3] = experiment: Fungicidal activity against Candida albicans ATCC SC5314 assessed as inhibition of visible fungal growth measured after 48 hrs; assay type: functional
Candida albicans [4] = experiment: Anti-biofilm activity in Candida albicans CPCC400616 assessed as inhibition of biofilm formation incubated for 3 hrs by XTT assay; assay type: functional
Summary of the method: (§1)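 C. albicans CPCC400616 suspension placed in wells at 37 °C. Non-adherent cells and medium were removed at 3, 6, 18 or 24 h and wells washed with PBS. Compounds were added at a range of concentrations in fresh RPMI 1640 and incubated a further 24 h at 37 °C. Biofilm metabolic activity was read by XTT reduction.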

Candida albicans [5] = experiment: Anti-biofilm activity in Candida albicans CPCC400616 assessed as inhibition of biofilm formation incubated for 6 hrs by XTT assay; assay type: functional; summary of the method: as §1
Candida parapsilosis = experiment: Antifungal activity against Candida parapsilosis GIM2.190 assessed as fungal growth inhibition by CLSI protocol based method; assay type: functional; settings: Lodderomyces parapsilosis
Candida albicans [6] = experiment: Anti-biofilm activity in Candida albicans CPCC400616 assessed as inhibition of biofilm formation incubated for 18 hrs by XTT assay; assay type: functional; summary of the method: as §1
Candida albicans [7] = experiment: Anti-biofilm activity in Candida albicans CPCC400616 assessed as inhibition of biofilm formation incubated for 24 hrs by XTT assay; assay type: functional; summary of the method: as §1
THLE-2 = experiment: Cytotoxicity against human THLE-2 cells assessed as reduction in cell viability measured after 96 hrs by MTT assay; assay type: ADME, cell-based; settings: THLE-2, 96 h
Pichia kudriavzevii = experiment: Antifungal activity against Candida krusei GIM2.1 assessed as fungal growth inhibition by CLSI protocol based method; assay type: functional
Candida albicans [8] = experiment: Antifungal activity against fluconazole-resistant Candida albicans 100 assessed as fungal growth inhibition by CLSI protocol based method
Candida albicans [9] = experiment: Antifungal activity against fluconazole-resistant Candida albicans 904 assessed as fungal growth inhibition by CLSI protocol based method
Candida albicans [10] = experiment: Antifungal activity against fluconazole-resistant Candida albicans 103 assessed as fungal growth inhibition by CLSI protocol based method
Candida albicans [11] = experiment: Antifungal activity against fluconazole-resistant Candida albicans 901 assessed as fungal growth inhibition by CLSI protocol based method
Candida albicans [12] = experiment: Antifungal activity against fluconazole-resistant Candida albicans 311 assessed as fungal growth inhibition by CLSI protocol based method
Candida albicans [13] = experiment: Antifungal activity against fluconazole-resistant Candida albicans 632 assessed as fungal growth inhibition by CLSI protocol based method
[14] = Metabolic stability in human plasma assessed as parent compound remaining after 60 mins by LC-MS/MS analysis; assay type: ADME, cell-free; settings: read-out: Stability
[15] = Metabolic stability in human plasma assessed as half life after 60 mins by LC-MS/MS analysis; assay type: ADME, cell-free
[16] = Metabolic stability in human plasma assessed as parent compound remaining after 120 mins by LC-MS/MS analysis; assay type: ADME, cell-free; settings: read-out: Stability

SMILES | MIC (Candida albicans [1]) | MIC (Cryptococcus neoformans) | MIC (Nakaseomyces glabratus) | MIC (Candida tropicalis) | IC50 (MCF7) | IC50 (A549) | MIC (Candida albicans [2]) | MFC (Candida albicans [3]) | MBIC50 (Candida albicans [4]) | MBIC50 (Candida albicans [5]) | MIC (Candida parapsilosis) | MBIC50 (Candida albicans [6]) | MBIC50 (Candida albicans [7]) | MIC (Pichia kudriavzevii) | MIC (Candida albicans [8]) | MIC (Candida albicans [9]) | MIC (Candida albicans [10]) | MIC (Candida albicans [11]) | MIC (Candida albicans [12]) | MIC (Candida albicans [13]) | also measured
CCC(C)n1ncn(-c2ccc(N3CCN(c4ccc(OCC5COC(Cn6cncn6)(c6ccc(Cl)cc6Cl)O5)cc4)CC3)cc2)c1=O (centres undefined) [ITRACONAZOLE] | 0.03 µg/mL (≈ 0.0425 µM) | 0.125 µg/mL (≈ 0.177 µM) | 0.125 µg/mL (≈ 0.177 µM) | 0.03 µg/mL (≈ 0.0425 µM) | > 30 µM | > 30 µM | 0.03 µg/mL (≈ 0.0425 µM) | 16 µg/mL (≈ 22.7 µM) | 16 µg/mL | 32 µg/mL | 0.125 µg/mL (≈ 0.177 µM) | >64 µg/mL | >64 µg/mL | 0.125 µg/mL (≈ 0.177 µM) | – | – | – | – | – | – | IC50 (THLE-2): > 30 µM
O=C(NC(Cn1ccnc1)C(=O)c1ccccc1)c1ccc(-c2ccccc2)s1 (centres undefined) | 0.5 µg/mL (≈ 1.25 µM) | 8 µg/mL (≈ 19.9 µM) | 2 µg/mL (≈ 4.98 µM) | 1 µg/mL (≈ 2.49 µM) | – | – | 0.5 µg/mL (≈ 1.25 µM) | – | – | – | 0.5 µg/mL (≈ 1.25 µM) | – | – | 32 µg/mL (≈ 79.7 µM) | 4 µg/mL (≈ 9.96 µM) | 4 µg/mL (≈ 9.96 µM) | 4 µg/mL (≈ 9.96 µM) | 4 µg/mL (≈ 9.96 µM) | 8 µg/mL (≈ 19.9 µM) | 8 µg/mL (≈ 19.9 µM) | –
O=C(NC(Cn1ccnc1)C(=O)c1ccccc1F)c1ccc(-c2ccc(Cl)cc2)s1 (centres undefined) | 0.06 µg/mL (≈ 0.132 µM) | 2 µg/mL (≈ 4.41 µM) | > 64 µg/mL | > 64 µg/mL | – | – | 0.06 µg/mL (≈ 0.132 µM) | – | – | – | > 64 µg/mL | – | – | 1 µg/mL (≈ 2.2 µM) | > 64 µg/mL | > 64 µg/mL | 4 µg/mL (≈ 8.81 µM) | 2 µg/mL (≈ 4.41 µM) | 8 µg/mL (≈ 17.6 µM) | > 64 µg/mL | –
O=C(NC(Cn1ccnc1)C(=O)c1cccc(F)c1)c1ccc(-c2ccc(Cl)cc2)s1 (centres undefined) | 0.125 µg/mL (≈ 0.275 µM) | 0.25 µg/mL (≈ 0.551 µM) | 1 µg/mL (≈ 2.2 µM) | 0.125 µg/mL (≈ 0.275 µM) | > 30 µM | 26.5 µM | 0.06 µg/mL (≈ 0.132 µM) | 25 µg/mL (≈ 55.1 µM) | 2 µg/mL | 16 µg/mL | 0.5 µg/mL (≈ 1.1 µM) | >64 µg/mL | >64 µg/mL | 0.25 µg/mL (≈ 0.551 µM) | 2 µg/mL (≈ 4.41 µM) | 2 µg/mL (≈ 4.41 µM) | 2 µg/mL (≈ 4.41 µM) | 2 µg/mL (≈ 4.41 µM) | 1 µg/mL (≈ 2.2 µM) | 0.5 µg/mL (≈ 1.1 µM) | remaining at 1 h [14]: 73.4%; half-life [15]: 1.85 h; remaining at 2 h [16]: 47.1%; IC50 (THLE-2): 4.81 µM
O=C(NC(Cn1ccnc1)C(=O)c1ccccc1)c1ccc(-c2ccc(Cl)cc2)s1 (centres undefined) | 0.125 µg/mL (≈ 0.287 µM) | > 64 µg/mL | 1 µg/mL (≈ 2.29 µM) | 0.125 µg/mL (≈ 0.287 µM) | – | – | 0.125 µg/mL (≈ 0.287 µM) | – | – | – | 0.25 µg/mL (≈ 0.573 µM) | – | – | 4 µg/mL (≈ 9.18 µM) | 2 µg/mL (≈ 4.59 µM) | 4 µg/mL (≈ 9.18 µM) | 4 µg/mL (≈ 9.18 µM) | 4 µg/mL (≈ 9.18 µM) | 2 µg/mL (≈ 4.59 µM) | 4 µg/mL (≈ 9.18 µM) | –
C[C@@H](c1ncncc1F)[C@](O)(Cn1cncn1)c1ccc(F)cc1F [VORICONAZOLE] | 0.125 µg/mL (≈ 0.358 µM) | 0.06 µg/mL (≈ 0.172 µM) | 0.125 µg/mL (≈ 0.358 µM) | 0.06 µg/mL (≈ 0.172 µM) | > 30 µM | > 30 µM | 0.06 µg/mL (≈ 0.172 µM) | 8 µg/mL (≈ 22.9 µM) | 16 µg/mL | 32 µg/mL | 0.06 µg/mL (≈ 0.172 µM) | >64 µg/mL | >64 µg/mL | 0.125 µg/mL (≈ 0.358 µM) | – | – | – | – | – | – | IC50 (THLE-2): > 30 µM
COc1ccc(C(=O)C(Cn2ccnc2)NC(=O)c2ccc(-c3ccc(Cl)cc3)s2)cc1 (centres undefined) | 0.125 µg/mL (≈ 0.268 µM) | > 64 µg/mL | 4 µg/mL (≈ 8.58 µM) | 0.06 µg/mL (≈ 0.129 µM) | – | – | < 0.03 µg/mL | – | – | – | > 64 µg/mL | – | – | 8 µg/mL (≈ 17.2 µM) | 4 µg/mL (≈ 8.58 µM) | 16 µg/mL (≈ 34.3 µM) | 8 µg/mL (≈ 17.2 µM) | 8 µg/mL (≈ 17.2 µM) | 4 µg/mL (≈ 8.58 µM) | 8 µg/mL (≈ 17.2 µM) | –
O=C(NC(Cn1ccnc1)C(=O)c1ccc(F)cc1)c1ccc(-c2ccc(Cl)cc2)s1 (centres undefined) | 0.25 µg/mL (≈ 0.551 µM) | > 64 µg/mL | 1 µg/mL (≈ 2.2 µM) | 2 µg/mL (≈ 4.41 µM) | – | – | 0.06 µg/mL (≈ 0.132 µM) | – | – | – | > 64 µg/mL | – | – | > 64 µg/mL | 4 µg/mL (≈ 8.81 µM) | 16 µg/mL (≈ 35.2 µM) | 8 µg/mL (≈ 17.6 µM) | 8 µg/mL (≈ 17.6 µM) | 4 µg/mL (≈ 8.81 µM) | 4 µg/mL (≈ 8.81 µM) | –

Reference: ChEMBL document CHEMBL4828738, “Design, synthesis and evaluation of novel 5-phenylthiophene derivatives as potent fungicidal of Candida albicans and antifungal reagents of fluconazole-resistant fungi” (Eur J Med Chem, 2021)
